Experimental data published in ChEMBL document CHEMBL4229322, “Antibacterial Paramagnetic Quinones from Actinoallomurus” (2017).
The source made the active and inactive calls.

Legend:
Assay type in all cases: functional
[1] = test system: Lactobacillus delbrueckii; experiment: Antimicrobial activity against Lactobacillus delbrueckii ATCC 4797 by broth microdilution method
[2] = test system: Mycolicibacterium smegmatis; experiment: Antimicrobial activity against Mycobacterium smegmatis str. MC2 155 by broth microdilution method
[3] = test system: Bacteroides fragilis; experiment: Antimicrobial activity against Bacteroides fragilis ATCC 25285 by broth microdilution method
[4] = test system: Staphylococcus aureus; experiment: Antimicrobial activity against glycopeptide-intermediate resistant Staphylococcus aureus L3798 by broth microdilution method
Summary of the method: (§1)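 CLSI broth microdilution in Müller Hinton broth containing 20 mg/L CaCl2 and 10 mg/L MgCl2. Clinical isolates inoculated at 5 × 10^5 cfu/mL and incubated at 37 °C for 20−24 h. MIC read as the lowest inhibiting concentration.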

[5] = test system: Acinetobacter baumannii; experiment: Antimicrobial activity against Acinetobacter baumannii ATCC 13637 by broth microdilution method
[6] = test system: Escherichia coli; experiment: Antimicrobial activity against hyperpermeable Escherichia coli G1640 by broth microdilution method
[7] = test system: Cutibacterium acnes; experiment: Antimicrobial activity against Propionibacterium acnes ATCC 25476 by broth microdilution method
[8] = test system: Staphylococcus haemolyticus; experiment: Antimicrobial activity against methicillin-resistant Staphylococcus haemolyticus L1730 by broth microdilution method; summary of the method: as §1
[9] = test system: Enterococcus faecium; experiment: Antimicrobial activity against VanA expressing Enterococcus faecium L569 by broth microdilution method
[10] = test system: Haemophilus influenzae; experiment: Antimicrobial activity against Haemophilus influenzae L3296 by broth microdilution method
[11] = test system: Moraxella catarrhalis; experiment: Antimicrobial activity against Moraxella catarrhalis L3292 by broth microdilution method
[12] = test system: Clostridioides difficile; experiment: Antimicrobial activity against Clostridium difficile L4013 by broth microdilution method
[13] = test system: Staphylococcus aureus; experiment: Antimicrobial activity against glycopeptide-intermediate resistant Staphylococcus aureus L3797 by broth microdilution method; summary of the method: as §1
[14] = test system: Escherichia coli; experiment: Antimicrobial activity against delta-tolC containing Escherichia coli L4242 by broth microdilution method
[15] = test system: Staphylococcus haemolyticus; experiment: Antimicrobial activity against methicillin-sensitive Staphylococcus haemolyticus L1729 by broth microdilution method
[16] = test system: Stenotrophomonas maltophilia; experiment: Antimicrobial activity against Stenotrophomonas maltophilia L3030 by broth microdilution method
[17] = test system: Pseudomonas aeruginosa; experiment: Antimicrobial activity against Pseudomonas aeruginosa ATCC 27853 by broth microdilution method
[18] = test system: Escherichia coli; experiment: Antimicrobial activity against Escherichia coli ATCC 25922 by broth microdilution method
[19] = test system: Enterococcus faecium; experiment: Antimicrobial activity against VanS expressing Enterococcus faecium L568 by broth microdilution method
[20] = test system: Streptococcus pyogenes; experiment: Antimicrobial activity against Streptococcus pyogenes ATCC BAA 1402 by broth microdilution method
[21] = test system: Staphylococcus aureus; experiment: Antimicrobial activity against methicillin-sensitive Staphylococcus aureus ATCC 6538P by broth microdilution method
[22] = test system: Streptococcus pyogenes; experiment: Antimicrobial activity against Streptococcus pyogenes ATCC BAA 1407 by broth microdilution method
[23] = test system: Streptococcus pyogenes; experiment: Antimicrobial activity against Streptococcus pyogenes L49 by broth microdilution method
[24] = test system: Staphylococcus aureus; experiment: Antimicrobial activity against methicillin-resistant Staphylococcus aureus L1400 by broth microdilution method; summary of the method: as §1

Measured: MIC

CN[C@H](CC(C)C)C(=O)N[C@H]1C(=O)N[C@@H](CC(N)=O)C(=O)N[C@H]2C(=O)N[C@H]3C(=O)N[C@H](C(=O)N[C@H](C(=O)O)c4cc(O)cc(O)c4-c4cc3ccc4O)[C@H](O)c3ccc(c(Cl)c3)Oc3cc2cc(c3O[C@@H]2O[C@H](CO)[C@@H](O)[C@H](O)[C@H]2O[C@H]2C[C@](C)(N)[C@H](O)[C@H](C)O2)Oc2ccc(cc2Cl)[C@H]1O [VANCOMYCIN]
128 µg/mL: [5] | [8] | [16]
0.5 µg/mL: [12]
8 µg/mL: [4] | [13]
16 µg/mL: [3]
0.25 µg/mL: [7]
2 µg/mL: [15] | [17]
32 µg/mL: [11]
> 128 µg/mL: [1] | [2] | [6] | [9] | [10] | [14] | [18]

COc1cc2c(=O)c3cc4c(=O)c(OC)cc(=O)c4c(O)c3c(=O)c2c2c1C(=O)OC2
active: all assays above

CNc1cc(=O)c2c(O)c3c(=O)c4c5c(c(OC)cc4c(=O)c3cc2c1=O)C(=O)OC5
active: all assays above

GENTAMICIN
16 µg/mL: [2]
128 µg/mL: [10]
0.125 µg/mL: [5]
0.25 µg/mL: [6] | [11] | [14] | [18]
64 µg/mL: [16]

O=C1OCc2c1c(O)cc1c(=O)c3cc4c(=O)c(O)cc(=O)c4c(O)c3c(=O)c21
> 64 µg/mL: [12]
8 µg/mL: [20] | [22]
16 µg/mL: [23]
> 16 µg/mL: all other assays above
